Screening data (PubChem)
Hits are enriched below; roughly 1.6% of the tested compounds scored in any of these assays.
NR2E3 ag-1: activates human NR2E3 receptor; Q9Y5X4; CHO-S Gal4-NCOR/VP16-NR2E3 two-hybrid, luciferase; inhibition of corepressor binding, % at 3.98 µM; actives 0.35% (n = 360,000); AID 602229;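 active means inhibition above the mean of all tested compounds plus 3 SD, cut at about 70% in these data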;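 further: 0% = DMSO with NR2E3 transfected cells and 100% = cells lacking NR2E3 construct; higher means lower luciferase signal from less NR2E3 corepressor binding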
Target sequence (Q9Y5X4 whole entry, looked up, the tested form may be a part): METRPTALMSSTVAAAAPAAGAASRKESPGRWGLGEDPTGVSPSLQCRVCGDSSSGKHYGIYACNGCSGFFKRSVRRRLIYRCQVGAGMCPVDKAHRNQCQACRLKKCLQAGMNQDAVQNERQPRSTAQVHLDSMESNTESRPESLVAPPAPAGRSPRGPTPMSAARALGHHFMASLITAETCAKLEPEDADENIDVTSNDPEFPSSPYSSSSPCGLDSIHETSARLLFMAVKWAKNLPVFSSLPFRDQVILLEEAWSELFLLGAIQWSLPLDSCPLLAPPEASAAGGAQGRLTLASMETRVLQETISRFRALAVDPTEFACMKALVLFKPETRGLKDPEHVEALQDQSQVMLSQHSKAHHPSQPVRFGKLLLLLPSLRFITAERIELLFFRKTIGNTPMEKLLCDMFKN
PKA-R1A activ: PKA-R1A complex activation; P00514+P68181; PKA-R1A dissociation, Cy5-IP20 fluorescence polarization; scaled: DMSO 0%, 113 µM cGMP 100%; activation, % at 11.4 µM; actives 0.083% (n = 340,000);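 active means percent activation above the mean of all tested compounds plus 3 SD, cut at about 19% in these data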;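 further: higher means more PKAc released from R1A so a rise in polarization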
PG9 Ab binder: binds the HIV-1 gp120 antibody PG9 | actives 0.43% (n = 360,000) | TR-FRET gp120-PG9 antibody binding | AID 624416 | inhibition, % at 6.7 µM; in the data active means inhibition above about 8.5%
NR1D1 modulator: modulators of human Rev-erb alpha DNA binding. Rev-erbα–FITC-DNA binding, fluorescence polarization, 90 min. P20393. actives 0.79% (n = 370,000). activity, % at 10 µM. AID 1259318;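 active means activity above about 14%, limit read from the data; passing the limit was not always enough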;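 further: 0% = DMSO wells with 35 nM protein and 100% = DMSO wells with 750 nM protein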
NR2E3 ag-2: agonists of human nuclear receptor NR2E3; Q9Y5X4; GST-NR2E3/biotin-RetCOR TR-FRET, 1536-well; inhibition of corepressor binding, % at 4.78 µM; actives 0.12% (n = 320,000); AID 2300;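 active means percent inhibition above the cutoff of mean plus 3 SD of all tested compounds, set per screening campaign, cut at about 20% in these data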;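 further: 0% = DMSO wells and 100% = biotin wells as full block of FRET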
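System: GST-tagged NR2E3 plus biotinylated RetCOR corepressor; Buffer or medium: pH 7.5 Tris-based buffer; Probe or stimulus: RetCOR corepressor, biotinylated, 7 nM; Doses: compound at 4.8 µM, single dose; Schedule: 5 h incubation at 4 °C; Technique: time-resolved FRET; Evaluation: percent inhibition of TR-FRET ratio; Replication: one well per compound, singlicate testing.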
PKA-R2B activ: activates the human PKA-R2B holoenzyme complex. P22694+P31323. PKA-R2B holoenzyme dissociation, Cy5-IP20 fluorescence polarization; R2B truncated from residue 108, S112A mutant; 0% DMSO only, 100% 113 µM cGMP. activation, % at 11.4 µM. actives 0.079% (n = 340,000). AID 504700;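 active means activation above a cutoff set at the mean over all compounds plus 3 SD, cut at about 18% in these data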;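 further: higher means more holoenzyme dissociation and a rise in polarization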
NR1D1 mod conf: Rev-erb alpha (human) modulation, hit confirmation; shares compounds with NR1D1 modulator; Rev-erb alpha FITC-DNA binding, fluorescence polarization, 90 min; activation, % at 25 µM; actives 61% (n = 3,000);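 active means activation at or above a set limit, or at least 3 SD above the negative control mean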;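 further: 0% = 35 nM protein with DMSO and 100% = 750 nM protein high control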
RORg counter: RORgamma DNA-binding activity, dose-response counter-screen | shares compounds with NR1D1 modulator | purified RORgamma protein-FITC-DNA binding, fluorescence polarization | IC50, µM | actives 8% (n = 910) | AID 1259320;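 active means Compounds whose fitted half-maximal concentration for disrupting protein-DNA binding is below 10 micromolar; the record names Rev-erb in its text, so the target is in doubt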
Numbers without * were called inactive; i = inactive; nt = no result given.

SMILES	NR2E3 ag-1	PKA-R1A activ	PG9 Ab binder	NR1D1 modulator	NR2E3 ag-2	PKA-R2B activ	NR1D1 mod conf	others
Cc1nn2c(N)c(C#N)cnc2c1-c1ccc(Cl)cc1	3	-8	0	51*	-2	6	34*	RORg counter=>40
CCC(CC)C(=O)c1c[nH]c(C(=O)NCc2cccs2)c1	-16	-4	-1	1	1	-11	nt
CC(C)(C)c1cccc(N/C(=C\C(=O)c2ccccc2)c2ccccc2)c1	nt	nt	0	-5	nt	nt	nt
Nc1nccnc1C(=O)OCC(=O)N1CCN(S(=O)(=O)c2ccc(Cl)cc2)CC1	-35	2	1	-1	-2	-1	nt
C[C@@H]1CN([C@@H](C)CN(C)C)C(=O)c2cc(NC(=O)Nc3ccccc3)ccc2O[C@@H](C)CCCCO[C@H]1CN(C)S(=O)(=O)c1ccc(F)cc1	nt	nt	nt	9	nt	nt	nt
COc1ccc(C(C)=O)cc1COC(=O)c1ccc(OCc2c(C)noc2C)cc1	-29	-11	7	16*	2	-2	12
COc1ccc2[nH]c3c(=O)n(Cc4ccc(C(=O)N5CCCCCC5)cc4)c(=S)[nH]c3c2c1	-3	1	1	41*	0	-6	29*
CC(C)CNC(=O)C1(C)CCCCCN1Cc1ccccc1-c1ccccc1 (configuration not stated)	23	nt	-1	20*	nt	nt	7
CCOc1ccc2nc(NC(=O)C3CCCO3)sc2c1 (configuration not stated)	-152	2	-3	-5	2	2	nt
Cc1ccc(C)c2nc(SCC(=O)Nc3ccc4c(c3)OCO4)c(C#N)cc12	-23	3	-2	-1	-1	-2	nt
CCOC(=O)CSc1nc2cc(OC)ccc2cc1C#N	-150	2	0	30*	-1	-4	31*
CN1C(=O)c2cc(NS(=O)(=O)c3ccc(F)cc3)ccc2OC[C@H]2O[C@@H](CC(=O)NCC(F)(F)F)CC[C@@H]21	nt	nt	nt	130*	nt	nt	79*	RORg counter=7.2*
Cc1ccc2c(c1)c(/C=C/c1cc[n+](C)cc1)c(C)n2C	-1	3	-31	280*	nt	3	224*	RORg counter=i
c1ccc(Cn2ccc3ccc(-c4ccc5ccn(Cc6cccc(-c7ccsc7)c6)c5c4)cc32)cc1	nt	nt	nt	31*	nt	nt	17*
O=c1oc2ccccc2c(NC(c2ccccc2)c2ccccc2)c1[N+](=O)[O-]	-8	-5	0	39*	3	-7	60*	RORg counter=i
CC(C)C[C@@H]1COc2cc(N3CCCC3)ccc2S(=O)(=O)N1	nt	nt	-1	0	nt	nt	nt
COc1ccc(OC)c2c1sc(=NC(=O)C1CCCCC1)n2C	-14	-8	1	44*	1	-4	-15
Cc1oc(-c2ccc(Cl)cc2)nc1CN1CCCC(C(=O)NC2CC2)C1 (configuration not stated)	14	-3	1	-2	4	5	nt
COc1cccc(CC(=O)Nc2sc3c(c2C(N)=O)CCCC3)c1	-25	-6	7	29*	-1	13	2
CC(NC(=O)c1ccc(N(C)C)cc1)C1CC2CCC1C2 (configuration not stated)	9	9	-1	31*	nt	7	18*
Cc1ccc(CNc2nc3ccccc3n3nnnc23)cc1	-72	-15	2	115*	-1	-1	71*	RORg counter=>40
Cn1c(/C(C#N)=C(\O)COc2ccc3ccccc3c2)nc2ccccc21	-28	-11	-1	23*	3	6	9
C#CCCC(=O)Nc1sc2c(c1-c1nc3ccccc3s1)CCN(C(C)C)C2	nt	nt	nt	1	nt	nt	nt
COc1ccc(-c2nnc3n2N=C(c2cccc([N+](=O)[O-])c2)CS3)cc1	nt	nt	nt	-5	nt	nt	nt
Clc1ccc2c(NCc3cccs3)ncnc2c1	19	5	-1	3	0	-10	nt
SMILES	NR2E3 ag-1	PKA-R1A activ	PG9 Ab binder	NR1D1 modulator	NR2E3 ag-2	PKA-R2B activ	NR1D1 mod conf	others
CC(=O)Nc1cc2nn(-c3ccccc3)nc2cc1Cl	-116	-14	0	6	-4	-8	nt
COc1ccc(CCn2c(-c3ccc(OC)cc3)nc3c(c(=O)c4ccccc4n3C)c2=O)cc1	-24	-7	1	50*	0	12	31*	RORg counter=>40
O=S1(=O)c2ccc(N3CCSCC3)cc2Oc2ccccc2CN1Cc1cn(Cc2cccc(C(F)(F)F)c2)nn1	nt	nt	nt	18*	nt	nt	10
CCN(CC)c1ccc2c(c1)OC(N)=C(C#N)C2c1cccnc1 (configuration not stated)	-76	-4	-5	53*	2	-3	48*
Cc1nc2ccccc2c(=O)n1NC(=O)Cc1ccc(Br)cc1	0	5	-3	3	3	6	nt
CC(C)(C)c1ccc(-c2cn(C[C@H](Cc3ccccc3)n3c(=O)c4ccccc4n3Cc3ccco3)nn2)cc1	nt	nt	nt	1	nt	nt	nt
CCC(C)NC(=O)CSc1nc2ccsc2c(=O)n1-c1ccc(OC)cc1 (configuration not stated)	-14	1	2	5	-1	8	nt
CCOC(=O)[C@@]12CCCC3=C1N(CCC3)C(=O)[C@H]2CC(=O)NCCC(C)C	nt	nt	nt	5	nt	nt	nt
C/C(=N/NC(=O)C1COc2ccccc2O1)c1ccc(Br)s1 (configuration not stated)	5	-9	-2	-4	3	-16	nt
O=C1CCC[C@H]2C[C@H](NCc3cccc(Cl)c3)CC[C@]23CCCN13	nt	nt	nt	-2	nt	nt	nt
CC(=O)OCC(=O)[C@@]1(O)CCC2C3CCC4=CC(=O)C=C[C@]4(C)[C@@]3(Cl)[C@@H](Cl)C[C@@]21C (some centres not stated)	nt	nt	nt	-3	nt	nt	nt
COCCNC(=O)c1ccc2c(c1)S(=O)(=O)c1cc(Cl)ccc1C2=O	-5	-2	-3	0	3	-1	nt
Cc1csc2ncc(C(=O)Nc3ccc4c(c3)OCCO4)c(=O)n12	-64	-7	1	28*	-2	-14	14*
Cc1ccc(-c2cc(-c3ccccc3)c(C#N)c(N)n2)o1	-2	0	1	-3	1	3	nt
Cc1cc(/C=C2\SC(=S)NC2=O)c(C)[nH]1	-40	-7	-11	-13	-5	2	nt
COc1ccc(CN2CCC(CNC(=O)NC(C)C)CC2)cc1	nt	nt	nt	0	nt	nt	nt
COc1ccc(C(=O)CSc2nnc3ccc(-c4ccccn4)nn23)cc1	-12	0	0	52*	3	10	19*
